Results on 8 molecules are retold here after article PMC10651396 (The Journal of Cell Biology, 2023).

Where no end group is shown, it is not given here.

For assay [1], the system named is His-Cap1/2. The assay is described as follows: GST pulldown of capping protein by GST-CPI motif fusions. It is filed as binding, Saccharomyces cerevisiae. The note with it: in words; SDS-PAGE and Coomassie staining; His-Tda2 added with Aim21 fusions. An outline of the steps:
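Recombinant GST-CPI fusions and His-Cap1/2 were expressed in BL21 codon plus E. coli, affinity-purified, and dialyzed into PBS. GST protein (10 μg) was bound to glutathione Sepharose for 30 min at 4°C. Equimolar His-protein (His-Tda2 also for Aim21) was added for another 30 min. Resin was washed three times in PBS with 0.1–0.5% Triton X-100. Each pulldown was repeated independently.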

Assay [2] addresses T1, His-Cap1/2 (CP) (Saccharomyces cerevisiae, UniProt P13517+P28495).
T1 sequence (P28495 1-268): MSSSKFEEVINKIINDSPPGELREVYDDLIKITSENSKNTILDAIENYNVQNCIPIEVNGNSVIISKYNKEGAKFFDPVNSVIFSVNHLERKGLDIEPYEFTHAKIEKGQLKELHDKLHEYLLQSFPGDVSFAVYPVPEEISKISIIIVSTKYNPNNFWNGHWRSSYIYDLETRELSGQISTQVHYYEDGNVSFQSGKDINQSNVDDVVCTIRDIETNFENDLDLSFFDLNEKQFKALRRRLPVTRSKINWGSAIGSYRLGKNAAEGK
T1 sequence (P13517 1-287): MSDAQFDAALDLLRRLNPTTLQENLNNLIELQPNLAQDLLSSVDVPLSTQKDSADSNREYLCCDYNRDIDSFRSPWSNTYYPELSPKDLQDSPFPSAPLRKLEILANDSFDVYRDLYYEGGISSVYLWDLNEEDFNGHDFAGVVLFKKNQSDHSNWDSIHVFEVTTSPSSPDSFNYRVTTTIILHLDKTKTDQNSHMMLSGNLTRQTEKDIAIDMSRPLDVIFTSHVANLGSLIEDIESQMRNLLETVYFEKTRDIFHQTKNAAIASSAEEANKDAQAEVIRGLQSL
It is filed as biochemical. The note with it: in words; yeast actin, CP 100 nM, 500 nM peptide.

For assay [3], the system named is rabbit skeletal muscle actin. Nature of the assay: Pyrene actin polymerization assay, substance alone. It is filed as biochemical. The note with it: in words, capping protein 100 nM, 1 µM actin, 20% pyrene-labeled. An outline of the steps: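 Rabbit skeletal muscle G-actin in G-buffer (pH 8, 0.2 mM ATP) was spun at 100,000 × g for 30 min at 4°C. It was Mg-exchanged (10 mM EGTA, 1 mM MgCl2) for 10 min at room temperature. Polymerization was started with 50 mM KCl, 2 mM MgCl2, 1 mM ATP and 1 mM EGTA (final). Pyrene fluorescence was read over time at ex 365/em 406 nm. Relative rate came from three independent assays, mean ± SEM.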

Assay [4] deals with T2, 6-histidine-tagged actin capping protein (His-Cap1/2) (S. cerevisiae, UniProt P28495 1-268; P13517 1-287).
T2 sequence (looked up) 1: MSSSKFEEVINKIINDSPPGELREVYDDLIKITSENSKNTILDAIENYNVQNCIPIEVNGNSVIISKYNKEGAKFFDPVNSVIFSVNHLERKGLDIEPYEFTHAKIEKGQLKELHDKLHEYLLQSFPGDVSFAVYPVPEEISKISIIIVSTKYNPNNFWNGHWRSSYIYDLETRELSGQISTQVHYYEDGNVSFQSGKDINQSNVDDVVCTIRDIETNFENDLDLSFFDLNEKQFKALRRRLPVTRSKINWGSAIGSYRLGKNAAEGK
T2 sequence (looked up) 2: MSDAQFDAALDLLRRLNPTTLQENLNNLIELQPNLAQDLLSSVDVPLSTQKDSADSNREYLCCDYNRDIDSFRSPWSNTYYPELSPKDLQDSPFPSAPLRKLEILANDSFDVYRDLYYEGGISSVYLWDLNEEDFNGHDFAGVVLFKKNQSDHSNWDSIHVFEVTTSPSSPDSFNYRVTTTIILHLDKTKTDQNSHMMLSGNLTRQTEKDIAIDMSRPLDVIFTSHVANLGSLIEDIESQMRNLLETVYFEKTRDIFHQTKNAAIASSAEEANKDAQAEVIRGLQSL
Nature of the assay: pull-down.

Assay [5] has as its target T3, His-Cap1/2^D44A (S. cerevisiae, UniProt P28495 1-268; P13517 1-287, D44A).
T3 sequence (looked up) 1: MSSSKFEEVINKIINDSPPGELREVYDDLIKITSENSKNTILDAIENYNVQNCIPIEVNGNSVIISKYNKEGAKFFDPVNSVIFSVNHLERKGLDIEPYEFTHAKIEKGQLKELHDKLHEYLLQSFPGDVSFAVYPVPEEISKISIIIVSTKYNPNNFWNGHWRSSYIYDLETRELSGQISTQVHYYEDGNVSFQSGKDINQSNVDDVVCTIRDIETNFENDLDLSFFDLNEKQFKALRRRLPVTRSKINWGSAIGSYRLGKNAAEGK
T3 sequence (looked up) 2: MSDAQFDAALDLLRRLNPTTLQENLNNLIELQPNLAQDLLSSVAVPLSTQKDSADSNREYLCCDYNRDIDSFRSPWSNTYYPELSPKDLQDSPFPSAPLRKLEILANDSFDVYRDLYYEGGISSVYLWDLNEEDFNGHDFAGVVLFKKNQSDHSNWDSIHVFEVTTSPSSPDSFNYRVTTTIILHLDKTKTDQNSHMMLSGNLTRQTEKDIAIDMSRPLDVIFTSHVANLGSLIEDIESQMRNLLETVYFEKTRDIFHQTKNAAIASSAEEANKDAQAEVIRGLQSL
Nature of the assay: pull-down.

In assay [6] the target is T4, His-Cap1/2^D88A (S. cerevisiae, UniProt P28495 1-268; P13517 1-287, D88A).
T4 sequence (looked up) 1: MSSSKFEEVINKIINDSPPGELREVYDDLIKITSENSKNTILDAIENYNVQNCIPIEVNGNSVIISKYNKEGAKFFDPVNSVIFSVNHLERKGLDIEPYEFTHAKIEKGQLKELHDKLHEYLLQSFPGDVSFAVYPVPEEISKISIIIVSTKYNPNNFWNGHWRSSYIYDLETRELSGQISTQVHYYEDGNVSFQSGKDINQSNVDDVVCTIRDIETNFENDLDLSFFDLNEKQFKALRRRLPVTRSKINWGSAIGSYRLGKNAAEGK
T4 sequence (looked up) 2: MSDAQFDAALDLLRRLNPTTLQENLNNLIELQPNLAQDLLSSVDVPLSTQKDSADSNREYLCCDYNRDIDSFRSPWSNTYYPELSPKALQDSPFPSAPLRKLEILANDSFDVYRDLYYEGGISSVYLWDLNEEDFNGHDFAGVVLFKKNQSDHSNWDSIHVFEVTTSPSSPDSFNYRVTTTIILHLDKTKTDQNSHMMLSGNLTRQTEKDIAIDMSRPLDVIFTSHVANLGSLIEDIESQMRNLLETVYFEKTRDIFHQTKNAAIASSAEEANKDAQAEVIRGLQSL
Nature of the assay: pull-down.

Assay [7] concerns the target T5, His-Cap1/2^D64A (S. cerevisiae, UniProt P28495 1-268; P13517 1-287, D64A).
T5 sequence (looked up) 1: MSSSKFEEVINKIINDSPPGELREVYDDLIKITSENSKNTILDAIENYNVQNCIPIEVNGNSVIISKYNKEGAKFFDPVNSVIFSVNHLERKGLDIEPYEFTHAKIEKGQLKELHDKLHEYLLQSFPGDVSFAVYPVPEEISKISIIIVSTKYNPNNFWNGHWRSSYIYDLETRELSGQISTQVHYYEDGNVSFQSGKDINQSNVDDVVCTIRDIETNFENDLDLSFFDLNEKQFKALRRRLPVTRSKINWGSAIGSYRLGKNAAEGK
T5 sequence (looked up) 2: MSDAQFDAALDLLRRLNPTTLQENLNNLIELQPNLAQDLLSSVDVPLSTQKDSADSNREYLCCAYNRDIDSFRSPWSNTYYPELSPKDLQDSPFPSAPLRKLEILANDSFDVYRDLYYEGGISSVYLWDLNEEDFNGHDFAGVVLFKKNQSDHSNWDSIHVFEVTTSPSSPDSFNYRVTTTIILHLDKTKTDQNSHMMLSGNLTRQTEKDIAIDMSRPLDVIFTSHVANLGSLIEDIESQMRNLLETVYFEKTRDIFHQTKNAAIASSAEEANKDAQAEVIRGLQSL
Nature of the assay: pull-down.

As for “GST-Inp51: GST fused to Inp51 fragment (874–900) (SIAGPTHSPTPIPEPKRGRKLPPPSSD; also: GST fusion, end not given here)”, in assay [1], the “interaction with His-Cap1/2 in GST pulldown” value is given as “failed to pull down”.

With SNPDLPNKSNLKFNKPKGPLRKRRT [Twf1^CPI], in assay [2], the “effect on the capping function of CP” value is “had no effect”.

KETKPLVHPNKNRTRGPRRKLPTRV [Bsp1^CPI]: the “effect on the capping function of CP” value in assay [2] is recorded as “partially inhibited the capping function of CP”.

With “KTGPLGGTRRGRGPRGRKLPSKVASVEKIEEDDNTNKIEIFNNWNVSS [Aim21^CPI]”, in assay [2], the “effect on the capping function of CP” value is given as “partially inhibited the capping function of CP”.

B1: CP: 6-histidine–tagged yeast actin capping protein, Cap1/Cap2 heterodimer (protein, UniProt P28495 2-268; P13517 2-287, looked up)
F-actin-capping protein … 1: SSSKFEEVINKIINDSPPGELREVYDDLIKITSENSKNTILDAIENYNVQNCIPIEVNGNSVIISKYNKEGAKFFDPVNSVIFSVNHLERKGLDIEPYEFTHAKIEKGQLKELHDKLHEYLLQSFPGDVSFAVYPVPEEISKISIIIVSTKYNPNNFWNGHWRSSYIYDLETRELSGQISTQVHYYEDGNVSFQSGKDINQSNVDDVVCTIRDIETNFENDLDLSFFDLNEKQFKALRRRLPVTRSKINWGSAIGSYRLGKNAAEGK
F-actin-capping protein … 2: SDAQFDAALDLLRRLNPTTLQENLNNLIELQPNLAQDLLSSVDVPLSTQKDSADSNREYLCCDYNRDIDSFRSPWSNTYYPELSPKDLQDSPFPSAPLRKLEILANDSFDVYRDLYYEGGISSVYLWDLNEEDFNGHDFAGVVLFKKNQSDHSNWDSIHVFEVTTSPSSPDSFNYRVTTTIILHLDKTKTDQNSHMMLSGNLTRQTEKDIAIDMSRPLDVIFTSHVANLGSLIEDIESQMRNLLETVYFEKTRDIFHQTKNAAIASSAEEANKDAQAEVIRGLQSL
modifications: His6 tag
Take B1: the “ability to cap actin filaments” value in assay [3] (listed as CP^1*) is reported as “no ability to cap actin filaments”; in assay [3] (listed as CP^2*), “equivalent capping ability to CP”.

B2: GST-Aim21^CPI (Aim21 491-545) with His-Tda2 (Tda2/Aim21 complex) (complex, S. cerevisiae)
chain 1: QAKTGPLGGTRRGRGPRGRKLPSKVASVEKIEEDDNTNKIEIFNNWNVSSSFSKE
chain 2: MSMQIEIKDGRSDNSPLPERKLVTLIQESYDSLKDDNEINLSTESTSNLLIKLVLEKLEKHSSLYKYIASVTTLNIEGLNEENANFSLKNDIGASWESKKDGIFNYKLEDKNNNECYLITILWLHK
Turning to B2, the binding result in assay [4], in assay [5], in assay [6] and in assay [7] was “binds” throughout.

As to KETKPLVHPNKNRTRGPRRKLPTRV (domain or fragment, S. cerevisiae) [GST-Bsp1^CPI (Bsp1 552-576)], the binding result in assay [4], in assay [5], in assay [6] and in assay [7] was “binds” each time.

On to SNPDLPNKSNLKFNKPKGPLRKRRT (domain or fragment, S. cerevisiae) [GST-Twf1^CPI (Twf1 308-332)], for which the binding result in assay [4], in assay [5], in assay [6] and in assay [7] was “binds” throughout.
